Source: ChEMBL document CHEMBL2331405, “Benzanilide-Biphenyl Replacement: A Bioisosteric Approach to Quinoline Carboxamide-Type ABCG2 Modulators” (ACS Med Chem Lett, 2013)

Assays:
[1] = Half life in NMRI nu/nu mouse plasma at 3 mM by RP-HPLC analysis; type: ADME, cell-free
Plasma = assay: Stability in NMRI nu/nu mouse plasma at 3 mM measured within 30 mins by RP-HPLC analysis; type: ADME, cell-free; conditions: 0.5 h, 3000 µM
ABCG2 [2] = molecular target: T1, ABCG2 (Homo sapiens, UniProt Q9UNQ0); assay: Inhibition of ABCG2 in human MCF7/Topo cells at 70 to 100 uM after 2 hrs by Hoechst 33342 microplate assay relative to 10 uM fumitremorgin; type: cell-based; conditions: probe Hoechst 33342, read-out: Imax
T1 sequence (Q9UNQ0 whole entry): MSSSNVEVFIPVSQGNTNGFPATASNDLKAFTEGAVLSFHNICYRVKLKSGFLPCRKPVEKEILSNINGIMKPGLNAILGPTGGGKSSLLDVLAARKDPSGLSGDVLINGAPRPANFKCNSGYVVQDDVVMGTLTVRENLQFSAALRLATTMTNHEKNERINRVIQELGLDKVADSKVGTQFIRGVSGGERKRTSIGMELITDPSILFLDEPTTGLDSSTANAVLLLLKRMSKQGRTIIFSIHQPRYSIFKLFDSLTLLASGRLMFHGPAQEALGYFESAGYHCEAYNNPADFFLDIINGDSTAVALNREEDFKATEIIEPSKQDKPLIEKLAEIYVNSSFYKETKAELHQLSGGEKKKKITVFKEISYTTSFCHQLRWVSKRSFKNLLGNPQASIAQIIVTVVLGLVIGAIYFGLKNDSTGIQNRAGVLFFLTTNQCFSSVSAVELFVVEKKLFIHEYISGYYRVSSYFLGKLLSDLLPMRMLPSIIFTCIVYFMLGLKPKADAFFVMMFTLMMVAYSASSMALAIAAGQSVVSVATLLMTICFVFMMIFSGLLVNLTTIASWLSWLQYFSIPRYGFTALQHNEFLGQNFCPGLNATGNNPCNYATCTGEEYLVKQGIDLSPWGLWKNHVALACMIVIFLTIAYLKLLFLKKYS

ABCB1 = ABCB1 (Homo sapiens, UniProt P08183); assay: Inhibition of ABCB1 in human KBV1 cells after 10 mins by Calcein-AM microplate assay relative to 1 uM tariquidar; type: cell-based; conditions: probe calcein-AM
How it was run: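 Microplate calcein-AM assay in ABCB1-overexpressing Kb-V1 cells. Maximal inhibition is expressed as a percentage of the maximal response to tariquidar at 1 μM. Means ± SEM come from two to three independent experiments, each run in triplicate.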

[3] = molecular target: T2, ATP-dependent translocase ABCB1 (Homo sapiens, UniProt P08183); assay: Inhibition of ABCB1 in human KBV1 cells after 10 mins by Calcein-AM microplate assay; type: cell-based
[4] = molecular target: T3, Broad substrate specificity ATP-binding cassette transporter ABCG2 (Homo sapiens, UniProt Q9UNQ0); assay: Inhibition of ABCG2 in human MCF7/Topo cells after 2 hrs by Hoechst 33342 microplate assay; type: cell-based; conditions: for inhibition (INH): human, mcf7/topo, 2 h
T3 sequence (Q9UNQ0 whole entry): T1 sequence (Q9UNQ0 whole entry)

[5] = molecular target: T2, ATP-dependent translocase ABCB1; assay: Inhibition of ABCB1 in human KBV1 cells up to 100 uM after 10 mins by Calcein-AM microplate assay; type: cell-based; conditions: kbv1, 10 min
How it was run: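 Microplate calcein-AM efflux assay in ABCB1-overexpressing Kb-V1 cells. Values are means ± SEM from two to three independent experiments, each run in triplicate.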

ABCG2 [6] = molecular target: T1, ABCG2; assay: Ratio of compound IC50 to elacridar IC50 for ABCG2 in human MCF7/Topo cells after 2 hrs by Hoechst 33342 microplate assay; type: cell-based; conditions: probe Hoechst 33342, read-out: Ratio IC50

Sequence of ABCB1 (P08183 whole entry): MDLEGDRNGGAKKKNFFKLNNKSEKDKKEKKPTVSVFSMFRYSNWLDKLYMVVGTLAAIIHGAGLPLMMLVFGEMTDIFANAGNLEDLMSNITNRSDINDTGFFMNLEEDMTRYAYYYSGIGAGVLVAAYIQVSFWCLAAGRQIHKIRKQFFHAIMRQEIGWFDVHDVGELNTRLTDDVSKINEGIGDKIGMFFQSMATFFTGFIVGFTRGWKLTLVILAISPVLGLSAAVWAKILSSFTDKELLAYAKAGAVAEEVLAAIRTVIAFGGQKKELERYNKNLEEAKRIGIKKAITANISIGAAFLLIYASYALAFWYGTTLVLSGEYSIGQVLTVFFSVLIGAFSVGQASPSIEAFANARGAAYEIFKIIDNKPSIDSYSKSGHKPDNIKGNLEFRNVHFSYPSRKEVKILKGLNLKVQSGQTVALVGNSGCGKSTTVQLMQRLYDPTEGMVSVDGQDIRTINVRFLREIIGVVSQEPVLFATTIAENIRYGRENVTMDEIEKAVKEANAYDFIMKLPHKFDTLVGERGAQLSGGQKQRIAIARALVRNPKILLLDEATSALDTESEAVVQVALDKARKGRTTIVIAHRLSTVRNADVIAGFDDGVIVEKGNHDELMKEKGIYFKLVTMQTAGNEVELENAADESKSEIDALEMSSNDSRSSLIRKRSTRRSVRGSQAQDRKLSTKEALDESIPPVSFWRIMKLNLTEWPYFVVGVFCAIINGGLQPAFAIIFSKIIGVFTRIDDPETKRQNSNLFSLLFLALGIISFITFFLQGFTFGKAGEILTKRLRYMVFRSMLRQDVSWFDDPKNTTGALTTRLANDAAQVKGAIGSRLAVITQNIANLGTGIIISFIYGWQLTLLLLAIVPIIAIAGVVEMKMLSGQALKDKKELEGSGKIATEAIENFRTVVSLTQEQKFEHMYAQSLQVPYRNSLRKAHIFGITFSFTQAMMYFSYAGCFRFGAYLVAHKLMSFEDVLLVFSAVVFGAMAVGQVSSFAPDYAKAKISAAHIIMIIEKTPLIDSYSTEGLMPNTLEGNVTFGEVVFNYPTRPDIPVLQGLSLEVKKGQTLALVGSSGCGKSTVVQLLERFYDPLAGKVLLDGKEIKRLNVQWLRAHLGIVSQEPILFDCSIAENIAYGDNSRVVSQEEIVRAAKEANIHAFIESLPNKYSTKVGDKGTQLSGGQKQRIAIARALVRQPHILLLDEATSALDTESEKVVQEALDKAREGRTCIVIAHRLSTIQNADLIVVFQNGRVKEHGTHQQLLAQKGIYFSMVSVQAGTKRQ
T2 sequence (P08183 whole entry): as above

half-life at 3000 µM [1] [h] | Stability (Plasma) | Emax at 2 h (ABCG2 [2]) [%] | inhibition at 10 min (ABCB1) [%] | IC50 [3] [nM] | IC50 [4] [nM] | inhibition (INH) [4] | inhibition (INH) [5] | Compound | selectivity ratio at 2 h (ABCG2 [6])
0.167 | Unstable |  |  |  |  |  |  | COCCOCCOCCOc1cc2c(cc1OC)CCN(CCc1ccc(NC(=O)c3ccc(C(=O)OC)c(NC(=O)c4ccc5ccccc5n4)c3)cc1)C2 | 
24 |  | 98 | 50 | 5420 | 760 |  |  | COCCOCCOCCOc1cc2c(cc1OC)CCN(CCc1ccc(-c3ccc(C(=O)OC)c(NC(=O)c4ccc5ccccc5n4)c3)cc1)C2 | 
24 |  | 112 | 50 | 5990 | 544 | Dose-dependent effect |  | COCCOCCOCCOc1cc2c(cc1OCCOCCOCCOC)CN(CCc1ccc(-c3ccc(C(=O)OC)c(NC(=O)c4ccc5ccccc5n4)c3)cc1)CC2 | 
24 |  | 87 |  |  | 943 |  | Not Active | COC(=O)c1ccc(-c2ccc(CN3CCc4cc(OC)c(OC)cc4C3)cc2)cc1NC(=O)c1ccc2ccccc2n1 | 
24 |  | 92 |  | 10900 | 1540 |  |  | COC(=O)c1ccc(-c2ccc(CN3CCc4cc(OC)c(OC)cc4C3)cc2)cc1NC(=O)c1ccc2ncccc2c1 | 
24 |  | 114 |  |  | 1030 |  | Not Active | COCCOCCOCCOc1cc2c(cc1OC)CN(Cc1ccc(-c3ccc(C(=O)OC)c(NC(=O)c4ccc5ccccc5n4)c3)cc1)CC2 | 
24 |  | 67 |  | 18000 | 237 |  |  | COCCOCCOCCOc1cc2c(cc1OC)CN(Cc1ccc(-c3ccc(C(=O)OC)c(NC(=O)c4ccc5ncccc5c4)c3)cc1)CC2 | 
24 |  | 109 | 20 | 1230 | 591 | Dose-dependent effect |  | COCCOCCOCCOc1cc2c(cc1OC)CCN(Cc1ccc(-c3ccc(C(=O)OC)c(NC(=O)c4ccc5ccccc5n4)c3)cc1)C2 | 
24 |  | 103 |  |  | 839 |  | Not Active | COCCOCCOCCOc1cc2c(cc1OCCOCCOCCOC)CN(Cc1ccc(-c3ccc(C(=O)OC)c(NC(=O)c4ccc5ccccc5n4)c3)cc1)CC2 | 
24 |  | 90 |  |  | 1100 |  | Not Active | COC(=O)c1ccc(-c2ccc(CCN3CCc4ccccc4C3)cc2)cc1NC(=O)c1ccc2ccccc2n1 | 
24 |  | 126 |  |  | 3210 |  | Not Active | COC(=O)c1ccc(-c2ccc(CCN3CCc4cc(OC)c(OC)cc4C3)cc2)cc1NC(=O)c1ccc2ccccc2n1 | 
24 |  | 85 |  |  | 1460 |  | Not Active | COC(=O)c1ccc(-c2ccc(CN3CCc4ccccc4C3)cc2)cc1NC(=O)c1ccc2ccccc2n1 | 
24 |  | 94 |  | 4490 | 641 |  |  | COC(=O)c1ccc(-c2ccc(CN3CCc4ccccc4C3)cc2)cc1NC(=O)c1ccc2ncccc2c1 | 
 |  | 69 |  |  |  | Dose-dependent effect |  | COc1cc2c(cc1OC)CN(CCc1ccc(NC(=O)c3cc(OC)c(OC)cc3NC(=O)c3cnc4ccccc4c3)cc1)CC2 | 4
 |  | 63 |  |  |  |  |  | COc1cc2c(cc1OC)CN(CCc1ccc(NC(=O)c3cccc4c(=O)c5cccc(OC)c5[nH]c34)cc1)CC2 | 
0.167 | Unstable | 63 |  |  | 65 | Dose-dependent effect |  | COC(=O)c1ccc(C(=O)Nc2ccc(CCN3CCc4cc(OC)c(OC)cc4C3)cc2)cc1NC(=O)c1ccc2ccccc2n1 | 

Compound | half-life at 3000 µM [1] [h] | Stability (Plasma) | Emax at 2 h (ABCG2 [2]) [%] | inhibition at 10 min (ABCB1) [%] | IC50 [3] [nM] | IC50 [4] [nM] | inhibition (INH) [4] | inhibition (INH) [5] | selectivity ratio at 2 h (ABCG2 [6])
COc1ccc2c3c([nH]c2c1)[C@H](CC(C)C)N1C(=O)[C@H](CCC(=O)OC(C)(C)C)NC(=O)[C@@H]1C3 |  |  |  |  |  |  |  | Not Active | 
COc1ccc2c3c([nH]c2c1)[C@H](C=C(C)C)N1C(=O)[C@@H]2CCCN2C(=O)[C@@H]1C3 [FUMITREMORGIN] |  |  | 100 |  |  | 731 |  |  | 
